In publication PMC3235361 (Biochemistry, 2011):

Legend:
[1] = system: differentiated PC-12 cells; experiment: Neuroprotection against Aβ42, MTT assay, differentiated PC-12 cells; assay type: cell-based; details: both isomers to a similar extent, data not shown
[2] = system: rat primary cortical or hippocampal neurons; experiment: Toxicity compared with WT Aβ across MTT and LDH assays, rat primary neurons; assay type: cell-based; details: 10 μM, 48 h
Outline: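 E18 rat cortical or hippocampal neurons on poly-D-lysine in DMEM/10% FBS; 5 μM cytosine arabinoside from 24 h; treated at day 6. HFIP-treated peptide films dissolved in 60 mM NaOH, diluted in medium (final NaOH ≤6 mM), sonicated; 10 μM final, 48 h. MTT: 4 h at 37°C, stop overnight, OD; 3 experiments. LDH release: 6 experiments. 6 wells/point; normalized to NaOH-medium control; ANOVA/Tukey.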

Compound	protection against Aβ-induced toxicity, MTT (in words) [1]	toxicity compared with the WT Aβ form (in words) [2]
CC(=O)N[C@H](CC[S+](C)[O-])C(=O)O (stereo partly drawn) [Ac-D-Met(O)]	significantly protected	
CC(=O)N[C@@H](CC[S+](C)[O-])C(=O)O (stereo partly drawn) [Ac-L-Met(O)]	significantly protected	
[Met(O)^35]Aβ42 [Aβ42-Met(O)]		significantly less toxic
